This passage reports Solubility ratio and Diuretic activity results from ChEMBL document CHEMBL1124367, “Design, synthesis, and testing of potential antisickling agents. 7. Ethacrynic acid analogues” (J Med Chem, 1989).

Series [1] can be described thus: Solubility ratio of the sickle cell haemoglobin with compound to sickle cell haemoglobin with out compound at 7 mM. It counts as ADME. The note with it: 7000 µM. The gist of the method:
(§1)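 HbS purified from red cells by DEAE-Sephacel chromatography and held in 150 mM phosphate, pH 7.4. Compound was added as its sodium salt in 0.15 M phosphate, pH 7.4, and incubated with HbS overnight at 4°C. Samples were sealed in EPR tubes and spun at 150000 g for 2.5 h at 35°C.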

A short description of series [2]: Solubility ratio of the sickle cell haemoglobin with compound to sickle cell haemoglobin with out compound at 3 mM. It counts as ADME. Particulars: 3000 µM. The gist of the method: as §1
A short description of series [3]: (§2) Solubility ratio of the sickle cell haemoglobin with compound to sickle cell haemoglobin with out compound at 9 mM. It counts as ADME. The note with it: 9000 µM. The gist of the method: as §1
Series [4] can be described thus: Solubility ratio for sickle cell haemoglobin in presence and absence of compound. It counts as ADME. Put shortly: as §1
The nature of series [5]: Solubility ratio of the sickle cell haemoglobin with compound to sickle cell haemoglobin with out compound at 10 mM. It counts as ADME. Particulars: 10000 µM. The gist of the method: (§3)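 HbS purified from red cells by DEAE-Sephacel chromatography and held in 150 mM phosphate, pH 7.4. Compound was added as its sodium salt in 0.15 M phosphate, pH 7.4, and incubated with HbS overnight at 4°C. Sodium dithionite was then added (final 58.88 mM, final HbS about 24 g%). Samples were sealed in EPR tubes and spun at 150000 g for 2.5 h at 35°C.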

In series [6] the test system is Canis familiaris. Briefly: Diuretic activity of compound measured in dog urine after intravenous administration of 5 mg/kg.
Series [7] in a line: Solubility ratio of the sickell cell haemoglobin with compound to sickle cell haemoglobin with out compound at 9 mM. It counts as ADME. Particulars: 9000 µM. The gist of the method: as §3
A short description of series [8]: Solubility ratio of the sickell cell haemoglobin with compound to sickle cell haemoglobin with out compound at 5 mM. It counts as ADME. The note with it: 5000 µM. The gist of the method:
as §3

A short description of series [9]: Solubility ratio of the sickell cell haemoglobin with compound to sickle cell haemoglobin with out compound at 7 mM. It counts as ADME. Particulars: 7000 µM. The gist of the method:
as §3

The subject of series [10] is Canis familiaris. Briefly: Diuretic activity of compound measured in dog urine after intravenous injection of 5 mg/kg. It counts as functional, Canis lupus familiaris.
The nature of series [11]: Solubility ratio of the sickel cell haemoglobin with compound to sickle cell haemoglobin with out compound at 3 mM. It counts as ADME. The note with it: 3000 µM. Put shortly: as §3
Series [12] is described as follows: as §2. It counts as ADME. The note with it: 9000 µM. The gist of the method: as §3
The source holds these as a separate data set.

A short description of series [13]: Solubility ratio of the sickle cell haemoglobin with compound to sickle cell haemoglobin without compound at 5 mM. It counts as ADME. Particulars: 5000 µM. The gist of the method:
as §3

The nature of series [14]: Solubility ratio of the sickle cell haemoglobin with compound to sickell cell haemoglobin with out compound at 10 mM. It counts as ADME. The note with it: 10000 µM. Put shortly:
as §3

The nature of series [15]: Solubility ratio of the sickle cell haemoglobin with compound to sickell cell haemoglobin with out compound at 5 mM. It counts as ADME. Particulars: 5000 µM. Put shortly: as §3

Molecules are shown by their SMILES.

On to `C=C(CCC)C(=O)c1ccc(OCCCC(=O)O)c(Cl)c1Cl`, for which the Solubility ratio in [1] was 1.155; in series [2] it was 1.082; in series [3], 1.149; in series [4], 1.115.
With `O=C(c1cccs1)c1cc2c(c(Cl)c1Cl)OC(C(=O)O)C2` (stereo unspecified), the Solubility ratio in series [5] turned out to be 1.08; in series [4], 1.076. Also, the Diuretic activity with Canis familiaris [6] was 0.
With `C=C(CC)C(=O)c1ccc(OCCC(=O)O)c(Cl)c1Cl`, the Solubility ratio was determined as 1.112 in series [2], 1.302 in [7], 1.145 in series [8] and 1.188 in [9].
Take `C=C(CC)C(=O)c1ccc(OCC(=O)O)c(Cl)c1Cl` [ETHACRYNIC ACID]: the Solubility ratio in [1] is recorded as 1.151; in [2], 1.07; in series [3], 1.184; in [4], 1.125. Besides, the Diuretic activity in the series on Canis familiaris [10] was 6.
For the compound `C=C(CC)C(=O)c1ccc(OCCCCCC(=O)O)c(Cl)c1Cl`, the Solubility ratio in series [11] was 1.063; in series [1] it was 1.125; in series [3] it was 1.164; in series [4] it was 1.086.
On to `CC1(C2CCCC2)Cc2cc(OCCCC(=O)O)c(Cl)c(Cl)c2C1=O` (stereo unspecified), for which the Solubility ratio is on record as 1.006 in series [5] and 0.961 in series [4].
In turn, `CC(C)C(Br)C(=O)c1ccc(OCC(=O)O)c(Cl)c1Cl` (stereo unspecified) displayed a Diuretic activity in the series with Canis familiaris [10] of 3. Further, the Solubility ratio in series [5] was 0.983; in [4], 0.966.
Consider `C/C(=C/c1ccc(OCC(=O)O)cc1)[N+](=O)[O-]`, for which the Solubility ratio worked out at 1.075 in series [1], 1.038 in series [2], 1.099 in series [3] and 1.076 in series [4]. Moreover, the Diuretic activity with Canis familiaris [10] came out at 1.
As for `CC1(C2CCCC2)Cc2cc(OCC(=O)O)c(Cl)c(Cl)c2C1=O` (stereo unspecified), the Solubility ratio in [5] worked out at 1.015; in series [4], 1.01. Besides, the Diuretic activity in the series on Canis familiaris [6] came out at 2.
`CC/C(=C/c1ccc(C(=O)O)cc1Cl)[N+](=O)[O-]`: the Solubility ratio in [1] was determined as 1.106; in [2], 1.052; in series [4], 1.1; in series [12], 1.15.
In the case of `CCC1=C(c2ccc(OCCCC(=O)O)c(Cl)c2Cl)OC(CC)(C(=O)c2ccc(OCCCC(=O)O)c(Cl)c2Cl)CC1` (stereo unspecified), the Solubility ratio in [3] is reported as 1.039; in series [4], 1.059.
With `CC/C(=C/c1ccc(OCC(=O)O)c(OC)c1)[N+](=O)[O-]`, the Solubility ratio in [1] turned out to be 1.159; in series [2], 1.085; in series [3] it was 1.207; in [4], 1.128.
`CCC(CN(C)C)C(=O)c1ccc(OCC(=O)O)c(Cl)c1Cl.Cl` (stereo unspecified) showed a Diuretic activity in the series with Canis familiaris [10] of 4. Besides, the Solubility ratio in series [5] is recorded as 1.168; in series [4], 1.018.
As for `C=CC(=O)c1ccc(OCC(=O)O)c(Cl)c1Cl`, the Solubility ratio in series [1] stood at 1.067; in series [2] it was 1.033; in series [3], 1.095; in [4], 1.06.
On the same counts, the results for `C=C(CC)C(=O)c1ccc(OCCN(CC)CC)c(Cl)c1Cl` are 1.089, 1.073, 1.113 and 1.077.
In turn, `CC(=O)C(=Cc1ccc(OCC(=O)O)c(Cl)c1Cl)C(C)=O` registered a Diuretic activity in the series on Canis familiaris [10] of 6.
Regarding `C=C(CC)C(=O)c1ccc(OC2(C(=O)O)CCC2)c(Cl)c1Cl`, the Solubility ratio was found to be 1.147 in [1], 1.08 in [2], 1.202 in series [3] and 1.127 in [4].
Turning to `C=C(CC)C(=O)c1ccc(OCCCCC(=O)O)c(Cl)c1Cl`, the Solubility ratio in series [1] was 1.2; in series [2], 1.081; in [3], 1.308; in series [4] it was 1.129.
As for `C=C(CC)C(=O)c1c(Cl)cc(Cl)cc1OCC(=O)O`, the Solubility ratio in [1] is 1.103; in series [2] it was 1.048; in [3] it was 1.129; in series [4], 1.08.
In the case of `CC1(c2ccccc2)Cc2cc(OCC(=O)O)c(Cl)c(Cl)c2C1=O` (stereo unspecified) [INDACRINONE], the Solubility ratio is reported as 1 in [5] and 0.989 in series [4]. Moreover, the Diuretic activity in the series on Canis familiaris [6] is on record as 3.
In the case of `CCC(C)C(=O)c1ccc(OCC(=O)O)c(Cl)c1Cl` (stereo unspecified), the Solubility ratio in series [13] amounted to 1.061; in series [5], 1.088. Also, in the series on Canis familiaris [10], the Diuretic activity was found to be 2.
As for `C=C(CC)C(=O)c1ccc(OCCCC(=O)O)c(Cl)c1Cl`, the Solubility ratio in series [1] is given as 1.168; in series [2] it was 1.084; in [3], 1.196; in series [4] it was 1.122.
Take `CCC(SC)C(=O)c1ccc(OCC(=O)O)c(Cl)c1Cl` (stereo unspecified): the Solubility ratio in series [5] is reported as 1.073; in series [4], 1.016.
Take `CC/C(=C/c1ccc(OCC(=O)O)c(Cl)c1Cl)[N+](=O)[O-]`: the Solubility ratio in series [1] was 1.096; in series [2], 1.051; in series [3], 1.131; in [4], 1.086.
Turning to `CCC1=Cc2cc(OCC(=O)O)c(Cl)c(Cl)c2C1=O`, the Solubility ratio is 1.103 in series [1], 1.074 in series [2], 1.12 in [3] and 1.09 in series [4]. The compound also came in with a Diuretic activity with Canis familiaris [10] of 5.
For `C=C(CC)C(=O)c1ccc(OCC(=O)NCC(=O)O)c(Cl)c1Cl`, in that order: 1.222, 1.109, 1.327, 1.145 and 3.
For `C=C(CC)C(=O)c1ccc(OC(C)(C)C(=O)O)c(Cl)c1Cl`, in that order: 1.183, 1.05, 1.237, 1.094 and 0.
With `C=C(CC)C(=O)c1ccc(OCCCC(=O)NCC(=O)O)c(Cl)c1Cl`, the Solubility ratio in series [1] turned out to be 1.287; in series [2], 1.107; in series [3], 1.309; in [4], 1.224.
For `CCC(C(=O)c1ccc(OCC(=O)O)c(Cl)c1Cl)S(C)(=O)=O` (stereo unspecified), the values for the Solubility ratio in series [14] and in series [15] were 1.052 and 1.029, respectively.
`CCC1=C(c2ccc(OCC(=O)O)c(Cl)c2Cl)OC(CC)(C(=O)c2ccc(OCC(=O)O)c(Cl)c2Cl)CC1` (stereo unspecified) came in with a Diuretic activity in the series on Canis familiaris [10] of 0. The Solubility ratio was determined as 0.996 in series [14] and 0.993 in series [15].
For the compound `C=C(CCC)C(=O)c1ccc(OC2(C(=O)O)CCC2)c(Cl)c1Cl`, the Solubility ratio in [1] is 1.099; in [2], 1.057; in [3], 1.143; in series [4], 1.085.
Regarding `C/C=C(\CC)C(=O)c1ccc(OCC(=O)O)c(Cl)c1Cl`, the Solubility ratio is 1.062 in series [1], 1.017 in series [2], 1.078 in series [3] and 1.033 in [4]. Further, the Diuretic activity in the series with Canis familiaris [10] worked out at 5.
